Assay results from different studies.
Compare with care: the assays were run in different laboratories.
CDK8: Cyclin-dependent kinase 8 (CDK8, Homo sapiens, UniProt P49336)
CDK8 with cyclin C: Cyclin-dependent kinase 8, with cyclin C (CDK8, Homo sapiens, UniProt P49336)

Compound	target	test	conditions	measurement	result
CCN1CCC2(CC1)NC(=O)c1c(c3ccc(Cl)c(Cl)c3n1C)C2C#N (racemic)	CDK8	thermal stability, DSF	10 µM	ΔTm	1.2 °C
O=C(O)[C@H]1[C@H](Cn2nnc3ccccc3c2=O)CC[C@@H]1C(=O)c1ccc(OCCC2CCOCC2)cc1	CDK8	cell-free assay, competition with immobilised ligand	1 µM	remaining binding	100%
COc1ccnn2ncc(-c3ccnc(N(C)C)n3)c12	CDK8	binding	1 µM	remaining binding	100%
Cc1sc(C(=O)NC2COC2)cc1-n1cc(NC(=O)Nc2c(F)cccc2Cl)cn1	CDK8 with cyclin C	enzyme activity, inhibitor	10 µM	remaining activity	92.7%
CC(C)(C)c1nc2c(s1)c1nc(N)ncc1c1ccc(NS(=O)(=O)c3c(F)cccc3F)c(F)c12	CDK8 with cyclin C	enzyme activity, inhibitor, radiometric	1 µM	remaining activity	100%
CC1(C)NC(=O)c2[nH]c3c(Cl)c(Cl)ccc3c2C1C#N (stereo not shown)	CDK8	thermal stability, DSF	10 µM	ΔTm	0.5 °C
O=C(Nc1cnn(-c2csc(C(=O)NC3COC3)c2)c1)Nc1c(F)cccc1Cl	CDK8 with cyclin C	enzyme activity, inhibitor	5 µM	remaining activity	99%
CC(C)CC(=O)N1CCc2nc(-c3ccc(Br)cc3)nc(N(C)Cc3ccccc3)c2C1	CDK8	cell-free assay, competition with immobilised ligand	0.1 µM	remaining binding	82%
CN1CCC2(CC1)NC(=O)c1c(c3ccc(Cl)c(Cl)c3n1C)C2C#N (racemic)	CDK8	thermal stability, DSF	10 µM	ΔTm	1.8 °C
CCC(=O)N[C@H]1CC[C@@H](C(=O)N(C)c2ccc(-c3nc4ccccc4o3)cc2)C1	CDK8	cell-free assay, competition with immobilised ligand	1 µM	remaining binding	100%
Cn1c2c(c3ccc(Cl)c(Cl)c31)C(C#N)C1(CCNCC1)NC2=O (racemic)	CDK8	thermal stability, DSF	10 µM	ΔTm	2.2 °C
NS(=O)(=O)c1cc(NC(=O)Cc2ccccc2)ccc1Oc1cccc(Cl)c1	CDK8	cell-free assay, competition with immobilised ligand	1 µM	remaining binding	68%
CN1CCN(C(=O)c2ccc3cc(CCNc4ccnc5ccc(C#N)cc45)ccc3c2)CC1	CDK8	binding, competition with immobilised ligand	2 µM	inhibition	> 85%
